6 compounds from ChEMBL document CHEMBL3616473, “Identification and in silico prediction of metabolites of the model compound, tebufenozide by human CYP3A4 and CYP2C19” (Bioorg Med Chem, 2015) can be followed below.

One data set addresses Cytochrome P450 3A4 (Homo sapiens, UniProt P08684). The data set is described as follows: Drug level in yeast cells expressing human CYP3A4 assessed as human CYP3A4-mediated compound formation by pre-incubated with 200 uM tebufenozide for 2 mins at 37 degC before NADPH addition by LC/MS method. Format: ADME, cell-based. As to conditions: recombinant enzyme. In short, it runs like this: (§1)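 Microsomes with 67 nM human P450 in 100 mM phosphate buffer, pH 7.4, preincubated 2 min at 37 °C. Reaction started with NADPH (1 mM final) at 37 °C and stopped at various times with two volumes of acetonitrile and shaking. After centrifugation (7,000 G, 10 min), the acetonitrile phase was analysed by HPLC and by LC/MS (ESI positive mode, m/z 100-500).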

Data set [1] in a line: Retention time of the compound by HPLC method. Format: physicochemical.
The target of the next data set is Cytochrome P450 2C19 (Homo sapiens, UniProt P33261). Kind of data set: Drug level in yeast cells expressing human CYP2C19 assessed as human CYP2C19-mediated compound formation by pre-incubated with 200 uM tebufenozide for 2 mins at 37 degC before NADPH addition by LC/MS method. Format: ADME, cell-based. Conditions: recombinant enzyme. In short, it runs like this: as §1

A short description of data set [2]: Selectivity index, ratio of Km for human CYP3A4-mediated metabolite-M1 formation to Km for human CYP2C19-mediated metabolite-M1 formation. As to conditions: recombinant enzyme.
The nature of data set [3]: Selectivity index, ratio of Vmax for human CYP3A4-mediated metabolite-M1 formation to Vmax for human CYP2C19-mediated metabolite-M1 formation. Conditions: recombinant enzyme. In short, it runs like this:
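Microsomes with 67 nM human CYP3A4 or CYP2C19 in 100 mM phosphate buffer, pH 7.4, with tebufenozide (1–50, 2% acetonitrile), preincubated 2 min at 37 °C. NADPH (1 mM final) was added, and reactions were stopped with acetonitrile after 5 min (CYP3A4) or 10 min (CYP2C19). M1 was quantified by HPLC, and Km and Vmax were fitted from rate (mol/min/mol P450) against substrate concentration.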

Each structure is given as a SMILES string.

Chain of Cytochrome P450 3A4 (P08684 whole entry): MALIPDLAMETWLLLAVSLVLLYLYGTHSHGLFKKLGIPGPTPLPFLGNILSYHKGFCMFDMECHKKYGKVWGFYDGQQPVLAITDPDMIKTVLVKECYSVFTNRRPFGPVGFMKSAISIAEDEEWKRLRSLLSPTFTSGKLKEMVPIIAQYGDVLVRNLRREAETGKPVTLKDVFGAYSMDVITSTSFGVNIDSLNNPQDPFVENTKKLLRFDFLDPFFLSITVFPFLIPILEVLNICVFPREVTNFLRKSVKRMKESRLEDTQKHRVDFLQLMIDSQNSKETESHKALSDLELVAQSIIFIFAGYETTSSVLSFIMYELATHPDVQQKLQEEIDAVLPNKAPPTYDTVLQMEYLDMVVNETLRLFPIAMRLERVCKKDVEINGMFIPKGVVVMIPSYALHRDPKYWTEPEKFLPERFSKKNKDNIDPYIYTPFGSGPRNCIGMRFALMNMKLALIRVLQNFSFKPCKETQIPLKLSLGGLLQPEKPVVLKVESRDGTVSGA
Chain of Cytochrome P450 2C19 (P33261 whole entry): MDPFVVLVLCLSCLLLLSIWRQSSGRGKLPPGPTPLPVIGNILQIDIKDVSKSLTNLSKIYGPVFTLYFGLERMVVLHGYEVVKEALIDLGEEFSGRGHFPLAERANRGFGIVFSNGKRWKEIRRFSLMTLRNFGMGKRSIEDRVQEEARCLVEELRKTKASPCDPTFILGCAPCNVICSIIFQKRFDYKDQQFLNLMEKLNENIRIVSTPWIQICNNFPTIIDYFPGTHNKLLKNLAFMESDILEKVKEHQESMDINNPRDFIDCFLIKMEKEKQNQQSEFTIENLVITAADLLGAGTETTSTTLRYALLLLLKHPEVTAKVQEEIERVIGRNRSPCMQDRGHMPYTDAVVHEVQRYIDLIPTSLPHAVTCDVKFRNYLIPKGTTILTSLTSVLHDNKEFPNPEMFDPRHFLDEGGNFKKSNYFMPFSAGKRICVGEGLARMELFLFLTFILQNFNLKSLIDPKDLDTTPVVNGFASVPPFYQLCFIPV

As to `CCc1ccc(C(=O)NN(C(=O)c2cc(C)cc(CO)c2)C(C)(C)C)cc1`, on Cytochrome P450 3A4, the Drug metabolism result is reported as “metabolite_detected”. For the same compound, the Retention_time in data set [1] worked out at 10.5 min.

`CC(=O)c1ccc(C(=O)NN(C(=O)c2cc(C)cc(C)c2)C(C)(C)C)cc1`: on Cytochrome P450 2C19, the Drug metabolism entry is “metabolite_detected”. The Retention_time in data set [1] came out at 12 min.

For `CCc1ccc(C(=O)NN(C(=O)c2cc(C)cc(C)c2)C(C)(C)CO)cc1`, on Cytochrome P450 3A4, the Drug metabolism entry is recorded as “metabolite_detected”. For the same compound, the Retention_time in data set [1] is reported as 14.5 min.

As to `C=Cc1ccc(C(=O)NN(C(=O)c2cc(C)cc(C)c2)C(C)(C)C)cc1`, the Drug metabolism result at Cytochrome P450 2C19 is on record as “metabolite_detected”. This compound gave a Retention_time in data set [1] of 15 min.

`Cc1cc(C)cc(C(=O)N(NC(=O)c2ccc(C(C)O)cc2)C(C)(C)C)c1` (racemic): the Drug metabolism result on Cytochrome P450 3A4 and at Cytochrome P450 2C19 was “metabolite_detected” throughout. Moreover, the Retention_time in data set [1] turned out to be 9.5 min.

As for `CCc1ccc(C(=O)NN(C(=O)c2cc(C)cc(C)c2)C(C)(C)C)cc1` [TEBUFENOZIDE], the Ratio in data set [2] amounted to 4; in data set [3] it was 6.
